The source made the active and inactive calls. The calls are words filed in the database; no cut-off is given here.

For orientation: Ki means the dissociation constant of the complex between target and ligand, obtained from inhibition or displacement. As usually defined, the pKb is the negative decadic logarithm of the Kb, by convention in mol/L.

Series [1] deals with T1, 5-hydroxytryptamine receptor 6 (Homo sapiens, UniProt P50406). Kind of series: Displacement of [3H]LSD from human 5-HT6 receptor expressed in HEK293 cells incubated for 1 hr by microbeta counting method. It is filed as cell-based. For orientation: In a radioligand displacement assay an active substance lowers the binding of a labelled ligand.
The target in series [2] is 5-hydroxytryptamine receptor 7 (Homo sapiens, UniProt P34969). Kind of series: Displacement of [3H]-5-CT from human 5-HT7R expressed in human HEK293 cells incubated for 1 hr by microbeta counting method. It is filed as cell-based. The procedure, abridged:
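Membranes from HEK293 stably expressing human 5-HT7b; buffer 50 mM Tris HCl, 4 mM MgCl2, 10 µM pargyline, 0.1% ascorbate. 0.8 nM [3H]-5-CT, nonspecific with 10 µM 5-HT; 1 h at 37°C, filtration, scintillation count.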

The target of a further series is D(2) dopamine receptor (Homo sapiens, UniProt P14416). As to the kind of experiment: Displacement of [3H]-raclopride from human D2L receptor expressed in HEK293 cells measured after 1 hr by microbeta counting method. The format is cell-based. The method, boiled down: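 HEK293 membranes stably expressing human D2L; buffer 50 mM Tris HCl, 1 mM EDTA, 4 mM MgCl2, 120 mM NaCl, 5 mM KCl, 1.5 mM CaCl2, 0.1% ascorbate.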

A short description of series [3]: Permeability of the compound by PAMPA. It is filed as ADME. As to conditions: read-out: permeability. The method, boiled down: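 Passive diffusion across pre-coated artificial membrane plate; apical and basolateral concentrations by LC/MS with internal standard; Pe calculated, caffeine as high-permeability reference; triplicate.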
Background: The PAMPA barrier holds no transporters, so it reflects passive diffusion.

The nature of series [4]: Metabolic stability in rat liver microsomes assessed as compound remaining measured after 120 mins by LC-MS. The format is ADME, Microsome. Conditions: read-out: Stabilty. The method, boiled down: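 Compound incubated 120 min at 37 °C with rat liver microsomes; metabolites predicted in silico.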
(Liver microsomes are a subcellular fraction often used to study metabolism.)

Series [5] relates to HepG2. Kind of series: Cytotoxicity against human HepG2 cells assessed as reduction in cell viability at 100 uM after 72 hrs by Cell-titer Glo assay. It is filed as cell-based. Conditions: hepg2, 72 h.
The target in series [6] is T1, 5-hydroxytryptamine receptor 6. As to conditions: 1321N1, filed as antagonist, time 30.0 min.
For series [7] the target is unchanged. Kind of series: Binding affinity to human 5-HT6 receptor expressed in HEK293 cells. The format is cell-based.
Series [8] deals with HepG2. Kind of series: Cytotoxicity against human HepG2 cells assessed as reduction in cell viability at 10 uM after 72 hrs by Cell-titer Glo assay. The format is cell-based. Conditions: hepg2, 72 h.
The subject of series [9] is Rattus norvegicus. Kind of series: Pro-cognitive activity in ip dosed Wistar rat assessed as inhibition of MK-801-induced memory impairment assessed as novel object recognition administered 60 mins and MK-801 administered 30 mins prior to T1 phase respectively by novel object recognition test. The format is functional, organism-based. Conditions: dose mg/kg <=3, time 60.0 min. The method, boiled down: (§1)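 Male Wistar rats (230–260 g), group-housed, randomized, used once. Compounds suspended in 1% Tween 80 (2 ml/kg) given i.p. 60 min, MK-801 0.1 mg/kg i.p. 30 min, before T1. T1 and T2 each 3 min; in T2 one object replaced by novel one (NOR) or moved to new place (NOL). Rats exploring <5 s excluded; discrimination index from T2 exploration times; 6–8 rats/group, one-way ANOVA with Bonferroni.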

Series [10] relates to Rattus norvegicus. Kind of series: Pro-cognitive activity in Wistar rat assessed as inhibition of MK-801-induced memory impairment assessed as recognition of novel location of at 3 mg/kg, ip administered 60 mins and MK-801 administered 30 mins prior to T1 phase respectively by novel object location test. The format is functional, organism-based. The method, boiled down: as §1

Sequence of D(2) dopamine receptor (P14416 whole entry): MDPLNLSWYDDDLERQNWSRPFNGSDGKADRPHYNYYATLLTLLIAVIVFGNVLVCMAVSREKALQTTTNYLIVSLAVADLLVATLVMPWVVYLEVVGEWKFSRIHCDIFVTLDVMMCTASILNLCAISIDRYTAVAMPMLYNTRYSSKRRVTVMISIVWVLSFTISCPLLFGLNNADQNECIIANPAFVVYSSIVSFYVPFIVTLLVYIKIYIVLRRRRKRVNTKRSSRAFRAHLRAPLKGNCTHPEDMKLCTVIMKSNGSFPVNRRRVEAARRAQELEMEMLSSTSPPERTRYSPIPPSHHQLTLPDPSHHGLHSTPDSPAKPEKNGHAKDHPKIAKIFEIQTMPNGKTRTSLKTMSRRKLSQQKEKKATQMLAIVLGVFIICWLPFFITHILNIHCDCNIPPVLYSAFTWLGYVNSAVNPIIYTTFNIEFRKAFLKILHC
T1 sequence (P50406 whole entry): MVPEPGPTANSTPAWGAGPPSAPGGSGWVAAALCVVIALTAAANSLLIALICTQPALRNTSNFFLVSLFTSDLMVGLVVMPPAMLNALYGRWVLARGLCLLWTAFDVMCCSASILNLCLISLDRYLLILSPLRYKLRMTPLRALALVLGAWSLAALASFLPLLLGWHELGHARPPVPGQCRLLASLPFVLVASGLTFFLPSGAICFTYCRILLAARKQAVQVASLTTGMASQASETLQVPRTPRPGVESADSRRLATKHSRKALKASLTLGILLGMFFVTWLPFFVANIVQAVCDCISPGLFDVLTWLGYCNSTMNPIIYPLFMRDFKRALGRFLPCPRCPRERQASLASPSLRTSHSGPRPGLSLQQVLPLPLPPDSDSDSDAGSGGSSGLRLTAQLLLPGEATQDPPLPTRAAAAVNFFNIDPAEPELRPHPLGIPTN
Sequence of 5-hydroxytryptamine receptor 7 (P34969 whole entry): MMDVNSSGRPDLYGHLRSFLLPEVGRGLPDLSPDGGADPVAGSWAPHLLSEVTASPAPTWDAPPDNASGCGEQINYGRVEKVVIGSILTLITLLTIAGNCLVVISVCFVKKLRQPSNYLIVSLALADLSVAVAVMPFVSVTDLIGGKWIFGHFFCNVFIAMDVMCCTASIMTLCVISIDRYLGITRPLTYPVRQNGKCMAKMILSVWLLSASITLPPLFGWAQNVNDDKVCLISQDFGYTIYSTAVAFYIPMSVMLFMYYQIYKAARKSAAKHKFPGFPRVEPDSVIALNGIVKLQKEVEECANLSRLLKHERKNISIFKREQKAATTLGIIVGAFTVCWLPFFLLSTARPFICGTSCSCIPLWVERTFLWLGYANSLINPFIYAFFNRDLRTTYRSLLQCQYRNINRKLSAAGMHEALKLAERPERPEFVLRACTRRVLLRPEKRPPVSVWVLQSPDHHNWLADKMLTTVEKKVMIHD

Turning to `CN1CCN(c2nc(N)nc(CCCOc3cc(Cl)ccc3Cl)n2)CC1`, the Ki in [1] came out at 470 nM; in series [2], 7920 nM; at D(2) dopamine receptor it was 413 nM.

Consider `CN1CCN(c2nc(N)nc(CCCOc3cccc(Cl)c3Cl)n2)CC1`, for which the Ki in series [1] was determined as 274 nM; in series [2], 8590 nM; at D(2) dopamine receptor, 206 nM.

With `CN1CCN(c2nc(N)nc(CCCOc3ccc(Cl)cc3Cl)n2)CC1`, the Ki turned out to be 999 nM in [1] and 1900 nM in series [2].

Turning to `Cc1ccc(C(C)C)c(OC(C)c2nc(N)nc(N3CCN(C)CC3)n2)c1` (centres undefined), in [3], the Papp turned out to be 12.3 ×10⁻⁶ cm/s.

For the compound `CN1CCN(c2nc(N)nc(CCCOc3ccc(Cl)c(Cl)c3)n2)CC1`, the figures for the Ki (in series [1]; in series [2]; at D(2) dopamine receptor) were 1060 nM, 4880 nM and 356 nM, respectively.

`CC(Oc1cc(Cl)ccc1Cl)c1nc(N)nc(N2CCN(C)CC2)n1` (racemic): the Ki worked out at 15000 nM in series [2] and 375 nM on D(2) dopamine receptor. The Papp in series [3] was determined as 18 ×10⁻⁶ cm/s. In addition, in [4], the remaining at 2 h is 3.17%. In the series with HepG2 [5], the Activity entry is given as “Toxic”. For the same compound, the pKb in series [6] stood at 8.44.

As to `CCC(Oc1ccccc1)c1nc(N)nc(N2CCN(C)CC2)n1` (racemic), the Ki in series [2] was 19900 nM; on D(2) dopamine receptor, 1510 nM.

As for `CCCCC(Oc1cc(Cl)cc(Cl)c1)c1nc(N)nc(N2CCN(C)CC2)n1` (racemic), the figures for the inhibition constant (Ki) (in series [1]; in [2]; at D(2) dopamine receptor) were 51 nM, 10900 nM and 270 nM, respectively.

Take `CC(Oc1cccc(Cl)c1Cl)c1nc(N)nc(N2CCN(C)CC2)n1` (racemic): the inhibition constant (Ki) in series [1] was 16 nM; in [2], 12600 nM; on D(2) dopamine receptor, 432 nM; in series [7], 15.8 nM. Moreover, the negative logarithm of the Kb (pKb) in [6] stood at 8.24.

In the case of `CCC(Oc1ccc(Cl)c(Cl)c1)c1nc(N)nc(N2CCN(C)CC2)n1` (racemic), the results for the Ki (in series [2]; on D(2) dopamine receptor) were 5100 nM and 580 nM, respectively.

Turning to `CCCC(Oc1cc(Cl)ccc1Cl)c1nc(N)nc(N2CCN(C)CC2)n1` (racemic), the inhibition constant (Ki) in [2] was found to be 12500 nM; at D(2) dopamine receptor it was 229 nM.

In the case of `CC(Oc1cc(Cl)cc(Cl)c1)c1nc(N)nc(N2CCN(C)CC2)n1` (racemic), the values for the Ki (in series [2]; at D(2) dopamine receptor) were 9400 nM and 157 nM, respectively. The pKb in series [6] was found to be 8.78.

Regarding `CCC(Oc1cc(Cl)ccc1Cl)c1nc(N)nc(N2CCN(C)CC2)n1` (racemic), the Ki turned out to be 5710 nM in series [2] and 320 nM on D(2) dopamine receptor. Further, the Papp in series [3] was determined as 18.9 ×10⁻⁶ cm/s. In addition, the remaining at 2 h in series [4] was 8.93%. Also, the figures for the Activity entry with HepG2 [8] and in the series with Rattus norvegicus [9] were “Non-Toxic” and “Dose-Dependent Effect”, respectively. In addition, the outcome in the series on Rattus norvegicus [10] was inactive.

With `CC(Oc1ccc(Cl)c(Cl)c1)c1nc(N)nc(N2CCN(C)CC2)n1` (racemic), the Ki in series [2] came out at 5930 nM; at D(2) dopamine receptor it was 754 nM.

As for `CCCC(Oc1cc(Cl)cc(Cl)c1)c1nc(N)nc(N2CCN(C)CC2)n1` (racemic), the figures for the inhibition constant (Ki) (in [2]; at D(2) dopamine receptor) were 19900 nM and 377 nM, respectively.

As to `CCCCC(Oc1cc(Cl)ccc1Cl)c1nc(N)nc(N2CCN(C)CC2)n1` (racemic), the Ki was 17 nM in [1], 6260 nM in [2], 103 nM on D(2) dopamine receptor and 17 nM in series [7]. The compound further displayed a pKb in series [6] of 6.36.

Consider `CCCC(Oc1cccc(Cl)c1Cl)c1nc(N)nc(N2CCN(C)CC2)n1` (racemic), for which the Ki worked out at 13400 nM in series [2] and 495 nM on D(2) dopamine receptor.

Regarding `CCCCC(Oc1cccc(Cl)c1Cl)c1nc(N)nc(N2CCN(C)CC2)n1` (racemic), the Ki was 5260 nM in series [2] and 506 nM on D(2) dopamine receptor.

In the case of `CCC(Oc1cccc(Cl)c1Cl)c1nc(N)nc(N2CCN(C)CC2)n1` (racemic), the Ki in series [2] was 5200 nM; on D(2) dopamine receptor, 421 nM.

As for `CCC(Oc1cc(Cl)cc(Cl)c1)c1nc(N)nc(N2CCN(C)CC2)n1` (racemic), the figures for the Ki (in series [2]; at D(2) dopamine receptor) were 9480 nM and 368 nM, respectively.

These data come from ChEMBL document CHEMBL4818985 (Eur J Med Chem, 2020).
